Results: ChEMBL document CHEMBL1126717 (J Med Chem, 1993)
One block for each molecule: values may come before it.

What was measured:
Format in all cases: cell-based
[1] = target: T1, Polyunsaturated fatty acid 5-lipoxygenase (Rattus norvegicus) (UniProt P12527); test: Inhibition of LTB4 in whole cell 5-lipoxygenase assay in an intact rat basophilic leukemia (RBL-1) cell line at 16 uM
T1 sequence (whole entry): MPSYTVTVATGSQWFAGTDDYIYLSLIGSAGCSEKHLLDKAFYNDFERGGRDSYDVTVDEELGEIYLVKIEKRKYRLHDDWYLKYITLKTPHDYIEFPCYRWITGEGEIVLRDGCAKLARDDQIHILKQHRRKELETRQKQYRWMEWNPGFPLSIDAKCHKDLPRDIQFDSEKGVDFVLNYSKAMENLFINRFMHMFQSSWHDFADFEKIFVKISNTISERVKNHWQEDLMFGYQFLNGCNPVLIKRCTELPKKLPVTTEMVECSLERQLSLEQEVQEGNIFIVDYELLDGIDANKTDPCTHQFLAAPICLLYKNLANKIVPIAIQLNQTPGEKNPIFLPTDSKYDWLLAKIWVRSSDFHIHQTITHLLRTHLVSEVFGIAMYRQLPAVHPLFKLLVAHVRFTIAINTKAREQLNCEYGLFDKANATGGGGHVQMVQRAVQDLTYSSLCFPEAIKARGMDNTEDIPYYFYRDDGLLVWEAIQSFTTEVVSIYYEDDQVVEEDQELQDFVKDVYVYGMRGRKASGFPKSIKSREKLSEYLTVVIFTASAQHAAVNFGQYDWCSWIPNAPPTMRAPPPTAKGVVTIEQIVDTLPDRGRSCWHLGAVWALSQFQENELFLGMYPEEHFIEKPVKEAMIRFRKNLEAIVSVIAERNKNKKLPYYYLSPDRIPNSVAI
Outline: (§1)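 RBL-1 cells grown at 37 °C in suspension in MEM with 12% FBS under 5% CO₂. Washed in cold PBS pH 7.4 and resuspended at 2 × 10⁶ cells/mL in PBS with 1.0 mM calcium. Preincubated with test agent in 1% DMSO for 10 min at room temperature, then stimulated with A23187 (5 μM) for 7 min at 37 °C. LTB₄ in the supernatant measured by RIA. Percent inhibition taken against vehicle; IC₅₀ by linear regression on log concentration.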

[2] = target: T2, Cyclooxygenase (Rattus norvegicus) (UniProt P35355+Q63921); test: Inhibition of PGF2-alpha formation in Prostaglandin G/H synthase assay in an intact rat basophilic leukemia (RBL-1) cell line at 16 uM
Outline: (§2)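 RBL-1 suspension cultures (MEM, 12% FBS, 37 °C, 5% CO₂) were washed in PBS and held at 2 × 10⁶ cells/mL in PBS containing 1.0 mM Ca. Cells were exposed to compound in 1% DMSO for 10 min at room temperature, then to 5 μM A23187 for 7 min at 37 °C, and chilled on ice to stop. PGF₂α in the supernatant was measured by RIA. Percent inhibition was calculated relative to vehicle-treated cells.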

[3] = target: T1, Polyunsaturated fatty acid 5-lipoxygenase (Rattus norvegicus); test: Inhibition of LTB4 in whole cell 5-lipoxygenase assay in an intact rat basophilic leukemia (RBL-1) cell line at 10 uM; outline: as §1
[4] = target: T2, Cyclooxygenase (Rattus norvegicus); test: Inhibition of PGF2-alpha formation in Prostaglandin G/H synthase assay in an intact rat basophilic leukemia (RBL-1) cell line at 10 uM; outline: as §2
Cyclooxygenase = target: T3, Cyclooxygenase (Rattus norvegicus, UniProt P35355+Q63921); test: Inhibition of Prostaglandin G/H synthase mediated PGF2-alpha formation in rat basophilic leukemia (RBL-1) cells
T3 sequence (P35355 whole entry): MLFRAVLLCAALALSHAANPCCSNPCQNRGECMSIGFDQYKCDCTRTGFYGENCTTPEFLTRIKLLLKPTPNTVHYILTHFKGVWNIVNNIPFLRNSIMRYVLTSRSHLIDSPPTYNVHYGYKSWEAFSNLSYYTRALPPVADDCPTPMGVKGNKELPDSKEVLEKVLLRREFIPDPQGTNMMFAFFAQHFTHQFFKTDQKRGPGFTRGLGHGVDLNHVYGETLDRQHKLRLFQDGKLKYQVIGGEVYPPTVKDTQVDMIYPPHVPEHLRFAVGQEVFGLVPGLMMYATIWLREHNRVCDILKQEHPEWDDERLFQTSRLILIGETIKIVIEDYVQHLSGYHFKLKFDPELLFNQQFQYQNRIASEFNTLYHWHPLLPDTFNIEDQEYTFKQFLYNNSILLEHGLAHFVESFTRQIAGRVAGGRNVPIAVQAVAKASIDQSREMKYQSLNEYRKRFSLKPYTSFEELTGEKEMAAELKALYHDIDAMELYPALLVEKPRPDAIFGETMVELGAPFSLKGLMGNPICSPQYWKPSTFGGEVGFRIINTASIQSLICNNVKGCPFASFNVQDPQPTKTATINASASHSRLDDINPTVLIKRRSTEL
T3 sequence (Q63921 whole entry): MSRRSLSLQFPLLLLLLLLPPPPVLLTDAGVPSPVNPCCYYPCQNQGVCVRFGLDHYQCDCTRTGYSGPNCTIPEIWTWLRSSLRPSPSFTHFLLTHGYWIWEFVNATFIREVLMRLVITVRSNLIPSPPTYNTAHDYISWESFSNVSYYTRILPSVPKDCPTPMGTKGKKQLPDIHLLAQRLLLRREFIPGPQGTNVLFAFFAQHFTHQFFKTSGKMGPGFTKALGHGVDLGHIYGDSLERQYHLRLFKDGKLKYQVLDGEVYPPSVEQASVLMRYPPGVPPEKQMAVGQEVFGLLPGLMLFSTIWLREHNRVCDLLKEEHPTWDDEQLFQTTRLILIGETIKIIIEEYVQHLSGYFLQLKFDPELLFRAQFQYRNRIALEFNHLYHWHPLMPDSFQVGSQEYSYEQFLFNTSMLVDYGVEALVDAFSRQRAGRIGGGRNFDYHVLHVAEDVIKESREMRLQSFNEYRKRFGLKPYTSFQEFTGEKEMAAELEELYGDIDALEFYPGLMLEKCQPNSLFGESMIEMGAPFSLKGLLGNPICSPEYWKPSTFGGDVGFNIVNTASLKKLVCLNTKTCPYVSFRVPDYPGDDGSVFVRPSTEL

[5] = target: T4, Polyunsaturated fatty acid 5-lipoxygenase (Rattus norvegicus, UniProt P12527); test: Inhibition 5-lipoxygenase mediated LTB4 formation in rat basophilic leukemia (RBL-1) cells
T4 sequence (P12527 whole entry): T1 sequence (whole entry)
Outline: as §1, with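 “Washed” for “RBL-1 cells grown at 37 °C in suspension in MEM with 12% FBS under 5% CO₂. Washed”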

[6] = target: T1, Polyunsaturated fatty acid 5-lipoxygenase (Rattus norvegicus); test: Inhibition of LTB4 in whole cell 5-lipoxygenase assay in an intact rat basophilic leukemia (RBL-1) cell line; outline: as §1

inhibition [1]: < 40%
inhibition [2]: < 40%
SMILES: Cc1ccc(Cl)c(Nc2ccccc2-c2n[nH]c(S)n2)c1Cl

inhibition [3]: < 40%
inhibition [4]: < 40%
SMILES: Oc1n[nH]c(-c2ccccc2Nc2cccc(C(F)(F)F)c2)n1

IC50 (Cyclooxygenase): 11000 nM
SMILES: Nc1nnc(-c2ccccc2Nc2cccc(C(F)(F)F)c2)s1

inhibition [1]: 86%
inhibition [2]: < 40%
SMILES: Cc1ccc(Cl)c(Nc2ccccc2-c2nnc(S)n2C)c1Cl

IC50 [5]: 12000 nM
IC50 (Cyclooxygenase): 30000 nM
SMILES: Cn1c(S)nnc1-c1ccccc1Nc1cccc(C(F)(F)F)c1

IC50 (Cyclooxygenase): 7100 nM
SMILES: Nc1nnc(-c2ccccc2Nc2cccc(C(F)(F)F)c2)o1

IC50 (Cyclooxygenase): 1700 nM
SMILES: Cc1ccc(Cl)c(Nc2ccccc2-c2nnc(S)s2)c1Cl

IC50 (Cyclooxygenase): 1000 nM
SMILES: N#CNc1nnc(-c2ccccc2Nc2cccc(C(F)(F)F)c2)o1

IC50 [5]: 1700 nM
IC50 (Cyclooxygenase): 2600 nM
SMILES: N#CNc1nnc(-c2ccccc2Nc2cccc(C(F)(F)F)c2)s1

IC50 [5]: 290 nM
IC50 (Cyclooxygenase): 1900 nM
SMILES: Cc1ccc(Cl)c(Nc2ccccc2-c2nnc(NC#N)s2)c1Cl

SMILES: Cc1ccc(Cl)c(Nc2ccccc2-c2nnc(NC#N)o2)c1Cl
IC50 (Cyclooxygenase): 250 nM

inhibition [1]: < 40%
inhibition [2]: < 40%
SMILES: Cc1ccc(Cl)c(Nc2ccccc2-c2nnc(O)n2C)c1Cl

inhibition [3]: 45%
inhibition [4]: < 40%
SMILES: Cc1ccc(Cl)c(Nc2ccccc2-c2nnc(N)o2)c1Cl

inhibition [1]: < 40%
inhibition [2]: < 40%
SMILES: Cn1c(O)nnc1-c1ccccc1Nc1cccc(C(F)(F)F)c1

IC50 [6]: 7400 nM
SMILES: Oc1nnc(-c2ccccc2Nc2cccc(C(F)(F)F)c2)s1

inhibition [1]: < 40%
SMILES: FC(F)(F)c1cccc(Nc2ccccc2-c2n[nH]c(S)n2)c1

IC50 [5]: 690 nM
IC50 (Cyclooxygenase): 6100 nM
SMILES: Cc1ccc(Cl)c(Nc2ccccc2-c2nnc(N)s2)c1Cl
